In paper PMC6687308 (Journal of natural products, 2017):
“Also recorded” adds a separate entry of the source. Read-outs that look alike come from different tables or passages of the source.

Columns and labels:
human TRPM2 = human TRPM2 (Homo sapiens, UniProt O94759); assay type: cell-based; conditions: for TRPM2 current amplitudes at fivefold higher concentration: fivefold higher concentrations
[1] = tested on: TRPM2-overexpressing HEK293 cells; assay type: cell-based
mouse TRPM7 = mouse TRPM7 (Mus musculus, UniProt Q923J1); test: Whole-cell patch clamp of TRPM7 currents in tetracycline-inducible HEK293 cells; assay type: cell-based; conditions: +80 mV, 200 s
How it was run: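 Tetracycline-inducible HEK293 cells carrying FLAG-murine TRPM7 were induced with 1 μg/mL tetracycline 5–22 h beforehand. Cells were then incubated 15 min in culture medium with 100 nM, 500 nM or 2 μM test compound. Pipette: 140 mM K-glutamate with 10 mM BAPTA. Ramps ran −100 to +100 mV at 0.5 Hz, 21–25 °C. Amplitudes, not capacitance-corrected, were taken at +80 mV and 200 s, normalized, and fitted for IC50 and Hill coefficient.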

CRAC (Orai1/STIM1) = CRAC (Orai1/STIM1) (Homo sapiens, UniProt Q96D31); assay type: cell-based; conditions: 2 μM, 30–60 min exposure
How it was run: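 HEK293 cells stably expressing STIM1 were transiently transfected with CRACM1-pIRES2-EGFP and patched 24–48 h later, with EGFP identifying cotransfected cells. External solution contained 10 mM CaCl2 and 10 mM TEA-Cl (pH 7.2, 300 mOsm). Ramps ran −150 to +150 mV over 50 ms. Bath solution was control or supplemented with test compound. Current–voltage relationships were taken at 100 s.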

endogenous TRPM4 = endogenous TRPM4 (Homo sapiens, UniProt Q8TD43); test: Whole-cell patch clamp of endogenous TRPM4-like currents in Jurkat T lymphocytes; assay type: cell-based; conditions: 500 nM
How it was run: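 Jurkat T cells were incubated with 500 nM test compound or none in standard external solution before whole-cell recording. Recordings were made within the first 60 min of incubation. Pipette: Cs-glutamate-based solution with intracellular Ca2+ clamped to 2 μM. Ramps ran −100 to +100 mV (50 ms, 0.5 Hz) from 0 mV, at 21–25 °C. Currents were extracted at −80 mV.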

TRPV1 = TRPV1 (Rattus norvegicus, UniProt O35433); assay type: cell-based; conditions: 500 nM, 10 μM capsaicin
How it was run: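 INS-1 cells were incubated with 500 nM test compound or none in standard external Ringer's solution before whole-cell patch clamp at 21–25 °C. Pipette: 140 mM Cs-glutamate, 8 NaCl, 1 MgCl2, 10 HEPES (pH 7.2), with Ca2+ left unbuffered. Ramps ran −100 to +100 mV over 50 ms at 0.5 Hz from a 0 mV holding potential. Amplitudes were taken at −80 mV.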

endogenous TRPM2 = endogenous TRPM2 (Rattus norvegicus, UniProt E9PTA2); assay type: cell-based
How it was run: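 INS-1 cells (RPMI, 10% FBS) were held in standard external Ringer's (pH 7.2) containing the test compound. Whole-cell currents were recorded during the first 60 min, at 21–25 °C. Pipette: 140 mM Cs-glutamate, unbuffered Ca2+, ADPR 100 or 500 μM. Ramps ran −100 to +100 mV (50 ms, 0.5 Hz). Amplitudes at −80 mV and 50 s were expressed as percent inhibition of control and fitted for IC50 and Hill coefficient.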

INS-1 cells = test: Appearance of INS-1 cells during exposure in patch-clamp sessions; assay type: cell-based, rat
How it was run: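 Rat insulinoma INS-1 cells were grown at 37 °C, 5% CO2 in RPMI with 10% FBS. During whole-cell patch-clamp sessions at 21–25 °C, cells were held in standard external Ringer's solution with continual exposure to the test compound.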

TRPM2 = conditions: with preincubation; cited from earlier work

Sequence of human TRPM2 (O94759 whole entry): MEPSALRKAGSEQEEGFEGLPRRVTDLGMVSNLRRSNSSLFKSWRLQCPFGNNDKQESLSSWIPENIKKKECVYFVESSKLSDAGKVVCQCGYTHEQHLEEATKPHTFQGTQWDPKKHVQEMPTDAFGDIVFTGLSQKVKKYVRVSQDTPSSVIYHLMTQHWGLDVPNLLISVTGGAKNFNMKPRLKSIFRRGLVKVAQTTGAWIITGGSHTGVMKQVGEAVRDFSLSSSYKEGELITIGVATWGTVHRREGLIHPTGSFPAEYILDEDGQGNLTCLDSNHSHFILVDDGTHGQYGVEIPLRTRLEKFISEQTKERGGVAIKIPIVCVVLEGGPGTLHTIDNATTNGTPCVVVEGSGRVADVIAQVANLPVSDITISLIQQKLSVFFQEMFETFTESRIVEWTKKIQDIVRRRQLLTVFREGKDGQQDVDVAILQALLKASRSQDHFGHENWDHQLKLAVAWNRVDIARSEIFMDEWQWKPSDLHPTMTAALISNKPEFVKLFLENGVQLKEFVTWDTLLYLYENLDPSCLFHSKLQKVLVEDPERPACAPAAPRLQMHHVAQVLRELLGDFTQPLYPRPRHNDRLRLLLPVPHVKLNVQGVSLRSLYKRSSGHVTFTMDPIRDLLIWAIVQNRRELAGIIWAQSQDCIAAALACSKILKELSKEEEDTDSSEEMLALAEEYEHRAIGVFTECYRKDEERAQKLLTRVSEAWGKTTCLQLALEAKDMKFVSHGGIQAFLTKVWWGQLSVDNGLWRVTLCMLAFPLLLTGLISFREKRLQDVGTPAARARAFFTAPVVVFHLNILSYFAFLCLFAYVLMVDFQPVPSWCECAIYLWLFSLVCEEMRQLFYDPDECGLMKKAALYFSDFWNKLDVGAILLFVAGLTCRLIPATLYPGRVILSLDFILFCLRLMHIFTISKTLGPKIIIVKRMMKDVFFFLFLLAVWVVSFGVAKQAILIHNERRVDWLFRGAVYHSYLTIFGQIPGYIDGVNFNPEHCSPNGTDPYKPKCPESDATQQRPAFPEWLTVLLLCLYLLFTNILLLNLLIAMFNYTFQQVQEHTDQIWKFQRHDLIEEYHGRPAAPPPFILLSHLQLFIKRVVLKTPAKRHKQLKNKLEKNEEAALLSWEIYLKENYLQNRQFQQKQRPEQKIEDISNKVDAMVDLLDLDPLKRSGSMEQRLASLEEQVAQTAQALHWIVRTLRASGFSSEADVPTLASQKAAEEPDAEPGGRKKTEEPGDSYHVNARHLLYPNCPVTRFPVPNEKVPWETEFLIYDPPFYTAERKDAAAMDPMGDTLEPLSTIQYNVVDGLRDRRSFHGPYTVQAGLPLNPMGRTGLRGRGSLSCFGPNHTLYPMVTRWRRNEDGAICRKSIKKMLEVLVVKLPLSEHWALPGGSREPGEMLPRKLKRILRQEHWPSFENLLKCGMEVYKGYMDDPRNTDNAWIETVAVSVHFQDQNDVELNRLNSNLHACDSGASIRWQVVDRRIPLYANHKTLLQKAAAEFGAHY
Sequence of CRAC (Orai1/STIM1) (Q96D31 whole entry, species assumed): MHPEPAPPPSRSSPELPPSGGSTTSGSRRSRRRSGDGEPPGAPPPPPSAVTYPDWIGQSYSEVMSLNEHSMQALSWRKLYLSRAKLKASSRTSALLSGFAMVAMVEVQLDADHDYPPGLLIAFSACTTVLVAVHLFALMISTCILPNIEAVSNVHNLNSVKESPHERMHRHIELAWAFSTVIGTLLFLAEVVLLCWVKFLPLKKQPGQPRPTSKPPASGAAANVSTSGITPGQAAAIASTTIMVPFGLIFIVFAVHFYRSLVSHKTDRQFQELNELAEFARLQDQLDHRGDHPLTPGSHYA
Sequence of CRAC (Orai1/STIM1) (Q13586 23-685 partner, species assumed): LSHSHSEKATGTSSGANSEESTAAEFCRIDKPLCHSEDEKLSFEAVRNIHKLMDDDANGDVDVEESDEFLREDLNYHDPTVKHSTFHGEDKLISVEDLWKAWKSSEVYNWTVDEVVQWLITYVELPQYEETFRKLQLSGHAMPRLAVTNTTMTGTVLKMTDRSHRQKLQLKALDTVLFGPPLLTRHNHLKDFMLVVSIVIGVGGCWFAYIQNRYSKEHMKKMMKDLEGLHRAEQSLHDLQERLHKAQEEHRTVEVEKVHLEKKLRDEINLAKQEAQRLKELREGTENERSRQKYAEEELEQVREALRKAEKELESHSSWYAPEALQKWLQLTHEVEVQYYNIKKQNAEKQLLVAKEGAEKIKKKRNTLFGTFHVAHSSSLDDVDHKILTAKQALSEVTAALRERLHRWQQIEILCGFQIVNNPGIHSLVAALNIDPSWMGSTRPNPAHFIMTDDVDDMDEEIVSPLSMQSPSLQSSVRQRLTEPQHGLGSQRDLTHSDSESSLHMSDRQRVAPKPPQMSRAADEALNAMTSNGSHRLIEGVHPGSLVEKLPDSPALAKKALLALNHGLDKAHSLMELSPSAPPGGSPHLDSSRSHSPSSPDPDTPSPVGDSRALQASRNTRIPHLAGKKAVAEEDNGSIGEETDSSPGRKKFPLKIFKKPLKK
Sequence of endogenous TRPM2 (E9PTA2 whole entry): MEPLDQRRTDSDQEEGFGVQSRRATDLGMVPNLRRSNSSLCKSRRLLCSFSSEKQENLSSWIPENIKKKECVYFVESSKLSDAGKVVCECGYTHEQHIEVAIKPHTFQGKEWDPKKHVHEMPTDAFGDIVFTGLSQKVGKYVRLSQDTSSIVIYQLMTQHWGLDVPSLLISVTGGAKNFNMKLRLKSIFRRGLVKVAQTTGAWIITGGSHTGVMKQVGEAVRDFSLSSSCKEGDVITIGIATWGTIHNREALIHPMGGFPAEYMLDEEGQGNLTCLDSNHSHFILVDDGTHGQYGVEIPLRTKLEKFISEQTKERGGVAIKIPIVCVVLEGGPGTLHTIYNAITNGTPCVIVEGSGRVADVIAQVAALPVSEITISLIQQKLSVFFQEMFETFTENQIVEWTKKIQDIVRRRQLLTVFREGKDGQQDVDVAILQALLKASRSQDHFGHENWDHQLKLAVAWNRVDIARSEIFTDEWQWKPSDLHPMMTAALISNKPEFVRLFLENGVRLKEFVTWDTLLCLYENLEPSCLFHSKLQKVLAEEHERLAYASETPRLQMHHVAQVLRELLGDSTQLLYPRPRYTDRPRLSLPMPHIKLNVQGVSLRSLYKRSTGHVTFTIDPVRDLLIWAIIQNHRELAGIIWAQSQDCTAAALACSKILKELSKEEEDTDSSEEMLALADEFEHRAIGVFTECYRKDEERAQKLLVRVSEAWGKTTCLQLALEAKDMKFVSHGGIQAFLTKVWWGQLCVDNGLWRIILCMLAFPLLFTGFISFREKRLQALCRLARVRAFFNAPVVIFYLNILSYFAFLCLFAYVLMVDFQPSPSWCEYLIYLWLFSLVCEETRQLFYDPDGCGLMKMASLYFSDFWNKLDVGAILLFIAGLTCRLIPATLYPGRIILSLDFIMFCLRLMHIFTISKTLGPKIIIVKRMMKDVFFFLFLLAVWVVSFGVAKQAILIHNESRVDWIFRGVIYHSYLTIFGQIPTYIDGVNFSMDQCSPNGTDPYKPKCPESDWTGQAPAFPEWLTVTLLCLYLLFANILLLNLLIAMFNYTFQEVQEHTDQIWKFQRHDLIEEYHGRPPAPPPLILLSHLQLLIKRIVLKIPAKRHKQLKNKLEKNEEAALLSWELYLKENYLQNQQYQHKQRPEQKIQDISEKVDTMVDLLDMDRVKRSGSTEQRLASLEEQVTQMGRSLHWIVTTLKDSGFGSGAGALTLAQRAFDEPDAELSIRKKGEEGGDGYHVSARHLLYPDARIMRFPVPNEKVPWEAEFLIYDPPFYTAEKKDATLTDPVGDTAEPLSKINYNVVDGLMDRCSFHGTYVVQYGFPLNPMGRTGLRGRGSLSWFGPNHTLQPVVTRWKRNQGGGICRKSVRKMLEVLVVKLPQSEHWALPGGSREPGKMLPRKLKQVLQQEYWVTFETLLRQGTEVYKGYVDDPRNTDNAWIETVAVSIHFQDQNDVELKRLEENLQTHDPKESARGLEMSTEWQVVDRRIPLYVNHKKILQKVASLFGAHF
Sequence of TRPV1 (O35433 whole entry): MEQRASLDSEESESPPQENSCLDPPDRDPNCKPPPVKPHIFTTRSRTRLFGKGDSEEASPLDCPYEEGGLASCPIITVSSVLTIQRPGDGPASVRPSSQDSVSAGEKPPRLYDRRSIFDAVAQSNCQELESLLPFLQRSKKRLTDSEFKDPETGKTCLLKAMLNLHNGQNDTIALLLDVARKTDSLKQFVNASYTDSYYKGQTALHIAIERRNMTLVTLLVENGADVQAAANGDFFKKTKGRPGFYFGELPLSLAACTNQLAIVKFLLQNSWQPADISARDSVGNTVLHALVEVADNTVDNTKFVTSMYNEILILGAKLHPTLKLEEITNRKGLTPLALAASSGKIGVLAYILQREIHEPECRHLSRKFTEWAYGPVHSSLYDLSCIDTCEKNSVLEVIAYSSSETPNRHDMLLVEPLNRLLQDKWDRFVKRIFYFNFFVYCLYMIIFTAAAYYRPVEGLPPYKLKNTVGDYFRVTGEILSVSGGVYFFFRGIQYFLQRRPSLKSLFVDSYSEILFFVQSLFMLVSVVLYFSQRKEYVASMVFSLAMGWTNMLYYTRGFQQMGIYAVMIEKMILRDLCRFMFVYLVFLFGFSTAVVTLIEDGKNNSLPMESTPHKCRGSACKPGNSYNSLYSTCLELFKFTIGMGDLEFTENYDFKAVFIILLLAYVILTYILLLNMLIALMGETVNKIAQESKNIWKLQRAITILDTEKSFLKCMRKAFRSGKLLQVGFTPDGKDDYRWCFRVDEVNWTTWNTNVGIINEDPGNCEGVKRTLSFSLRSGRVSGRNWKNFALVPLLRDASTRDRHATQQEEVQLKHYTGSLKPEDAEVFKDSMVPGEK

In the case of `COC[C@H]1OC(=O)c2coc3c2[C@@]1(C)C1=C(C3=O)[C@@H]2CCC(=O)[C@@]2(C)C[C@H]1OC(C)=O` [wortmannin], the “Effect on TRPM2-mediated currents” value (human TRPM2; 20 nM, 60 min preincubation, 500 μM ADPR) is reported as “failed to affect”, the “TRPM2 current amplitudes at fivefold higher concentration” value (human TRPM2; data not shown) is reported as “comparable to control cells” and the “Effect on cell viability at fivefold higher concentration” value ([1]; fivefold higher concentrations, cell rounding, granule formation, blebbing, data not shown) is reported as “affected cell viability”.

For `CC(=O)O[C@H]1C[C@@H]2[C@@]3(C)CCCC(C)(C)[C@@H]3CC[C@@]2(C)[C@@H]2CC=C(C=O)[C@H](C=O)[C@@]12C` [scalaradial], the “Incubation time to reach full potency (full onset) of TRPM2 inhibition” value (human TRPM2; 2 μM scalaradial) was ~ 20 min, the “Effect of acute application on TRPM2 currents” value (human TRPM2; 2 μM, acute application) was “did not significantly affect” and the “Hill coefficient of TRPM2 concentration-response fit” value (human TRPM2; 30–60 min incubation, −80 mV, 100 s) was 1.3. The “Time dependency of TRPM2 inhibition when added internally” value (human TRPM2; added to the cell internally, data not shown) was “not affected”, the “Time to recovery of TRPM2 currents after drug removal” value (human TRPM2; after 60 min incubation in 2 μM) was at most 5 min and the “Hill coefficient of TRPM7 concentration-response fit” value (mouse TRPM7) was 2. For the same molecule, the “Effect on CRAC currents” value (CRAC (Orai1/STIM1)) was “no significant inhibition; also recorded: did not significantly affect; also recorded: failed to inhibit”, the “Effect on TRPM4 current” value (endogenous TRPM4) was “without affecting the current; also recorded: failed to inhibit” and the “Effect on TRPV1 current” value (TRPV1) was “does not inhibit; also recorded: failed to inhibit”. For the same molecule, the “Effect on ADPR-induced currents” value (endogenous TRPM2; 0.5–2.0 μM) was “largely abolished”, the “Hill coefficient of INS-1 TRPM2 dose-response fit” value (endogenous TRPM2; −80 mV, 50 s) was 4 and the “Time cells appeared healthy with continual exposure” value (INS-1 cells; 500 nM and lower concentrations) was “at least 1 h”. For the same molecule, the “Condition of INS-1 cells” value (INS-1 cells; 2 μM) was “rapidly deteriorated”.

In the case of `O=C1NCCc2c(OCCCCN3CCCCC3)cccc21` [DPQ, 3,4-dihydro-5-[4-(1-piperidinyl)butoxyl]-1(2H)-isoquinolinone], the “Effect on TRPM2-mediated currents (ADPR in pipet)” value (human TRPM2; PARP-1 inhibitors, 100 μM ADPR, first 60 min) is reported as “did not affect”.

With `O=c1[nH]c2ccccc2n1C1CCN(Cc2ccc(-c3nc4cc5[nH]cnc5cc4nc3-c3ccccc3)cc2)CC1` [Akt inhibitor VIII, 1,3-dihydro-1-(1-((4-(6-phenyl-1H-imidazo[4,5-g]quinoxalin-7-yl)phenyl)methyl)-4-piperidinyl)-2H-benzimidazol-2-one] the “Effect on TRPM2-mediated currents” value (human TRPM2; 200 nM, 60 min preincubation, 500 μM ADPR) was “failed to affect”, the “TRPM2 current amplitudes at fivefold higher concentration” value (human TRPM2; data not shown) was “comparable to control cells” and the “Effect on cell viability at fivefold higher concentration” value [1] was “affected cell viability”.

For `COc1cc(/C=C/C(=O)CC(=O)/C=C/c2ccc(O)c(OC)c2)ccc1O` [curcumin], the “Concentration range blocking TRPM2 currents” value (TRPM2) is given as “low nanomolar range”.

For `O=C(O)CC[C@@H](Cc1ccc(OCc2ccccc2)cc1)NC(=O)CCCCCCc1ccccc1` [sPLA2 inhibitor, 5-(4-benzyloxyphenyl)-4S-(7-phenylheptanoylamino)pentanoic acid], the “Effect on TRPM2-mediated currents” value (human TRPM2; 5 μM, 100 μM ADPR) was “lack of effect” and the “Cell death during a 1 h recording session” value ([1]; 5–10-fold higher concentrations, data not shown) was “significant cell death”.
